Ecoli rRNA inh: inhibits bacterial ribosomal RNA function over humanized ribosomes; GFP signal change (wild-type ribosome), % (concentration not given with the values); AID 720706; 1.6% of 350,000 active; E. coli WT GFP vs humanized-ribosome RFP mutants, fluorescence, 24 h; stronger effect = lower value; DMSO median 0, no signal -100;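 active means significant combined selectivity score with lowered wild-type GFP, culture density cut under 30%, mutant RFP and density less affected; inactive means any of these conditions unmet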
E-sel inducer: induces E-selectin expression in human endothelial cells; P16581; HUVEC E-selectin immunofluorescence imaging; normalized: neutral wells 0, TNF-alpha wells 100; activation, % at 7.58 µM; 0.37% of 260,000 active; AID 686992;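 active means mean E-selectin-positive cell signal at least 10% of the positive control, reached in at least 60% of replicates, without over 20% cell loss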
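Material: HUVEC primary endothelial cells; Amount: 3,000 cells per well; Dosing: single concentration; Medium: EGM-2 growth medium on 0.1% gelatin-coated wells; Read-out basis: percent E-selectin-positive cells; Signal: immunofluorescence imaging; Control set: TNF-alpha, DMSO.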
INS-1E GSIS act: GLuc luminescence reporter in INS-1E cells, primary screen for activators of glucose-dependent secretion of insulin. INS-1E GLuc reporter insulin secretion, 2-3 h. activation, % at 16.6 µM. 0.61% of 370,000 active. AID 743287;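 active means lowest replicate activation of at least 40%, so every replicate reaches that level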
MLL AF4-AF9 inh: MLL-AF4/AF9 protein interaction inhibition; AlphaScreen, biotin-AF4 peptide binding to FLAG-AF9; 0.47% of 350,000 active; inhibition, % at 10 µM; AID 651704; P42568;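 active means every replicate reaching a set inhibition limit, whatever the replicate mean, cut at about 25% in these data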
Target sequence (P42568 whole entry, looked up): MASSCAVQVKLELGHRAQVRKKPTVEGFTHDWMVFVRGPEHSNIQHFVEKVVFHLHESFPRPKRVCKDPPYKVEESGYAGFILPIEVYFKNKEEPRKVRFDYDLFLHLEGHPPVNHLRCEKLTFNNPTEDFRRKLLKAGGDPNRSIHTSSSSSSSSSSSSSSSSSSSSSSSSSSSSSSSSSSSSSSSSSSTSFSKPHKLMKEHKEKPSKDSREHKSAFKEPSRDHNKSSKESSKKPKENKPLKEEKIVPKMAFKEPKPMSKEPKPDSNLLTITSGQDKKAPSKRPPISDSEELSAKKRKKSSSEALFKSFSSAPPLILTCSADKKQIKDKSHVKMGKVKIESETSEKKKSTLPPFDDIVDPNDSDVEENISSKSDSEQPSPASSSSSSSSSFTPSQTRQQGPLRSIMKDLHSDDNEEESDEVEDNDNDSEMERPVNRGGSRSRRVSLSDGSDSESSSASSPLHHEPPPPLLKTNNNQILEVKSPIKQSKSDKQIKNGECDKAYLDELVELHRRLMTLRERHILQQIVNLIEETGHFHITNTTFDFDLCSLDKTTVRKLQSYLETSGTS
RAD52 inh: blocks human RAD52 DNA annealing | AID 651710 | recombinant RAD52 DNA annealing, FRET fluorescence | inhibition, % at 18.7 µM | 0.46% of 360,000 active;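 active means every replicate showing at least 50% inhibition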
RAD54 branch: blocks human RAD54 Holliday junction branch migration. Q92698. FAM/BHQ fluorescence. inhibition, % at 10.4 µM. 0.14% of 360,000 active. AID 602329;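 active means mean normalized replicate activity at least 40 and at least half of replicates scoring 40 or more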;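 further: inhibitors cause a drop in the FAM fluorescence signal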
Hits are given with their value; 0 = inactive; - = no result shown; ! = not confirmed by another sample. A selection: hits, their analogues and other compounds. The true share with any hit is near 2.6%.

SMILES	Ecoli rRNA inh	E-sel inducer	INS-1E GSIS act	MLL AF4-AF9 inh	RAD52 inh	RAD54 branch
Cc1ccc(S(=O)(=O)Nc2ccc3c(c2)C(=O)N(C)[C@@H]2CC[C@H](CC(=O)NCCc4ccncc4)O[C@H]2CO3)cc1	0	0	0	0	0	0
Cc1ccc2c(c1)N(CCCC(=O)NCCCN1CCCC1=O)C(=O)CO2	0	0	-	49.2	0	0
COC(=O)C1=C(C)N(C)C(=NCc2cccc(C(F)(F)F)c2)NC1c1ccc(C(F)(F)F)cc1 (stereo unspecified)	0	0	45	0	0	-
COCC(=O)N1CC2(C1)CN(C(=O)CN1CCOCC1)[C@@H](CO)c1c2c2ccc(OC)cc2n1C	0	0	0	0	-	-
C=CCNc1ncnc2c1ncn2[C@H]1CN(Cc2cc(OC)c(OC)c(OC)c2)C[C@@H](CO)O1	0	-	42	0	0	0
C[C@@H]1CN([C@@H](C)CO)C(=O)Cc2cc(N(C)C)ccc2O[C@@H]1CN(C)Cc1ccc(Cl)c(Cl)c1	-	-	-	43.3	0	0
Cc1noc(C)c1S(=O)(=O)Nc1ccc2c(c1)CC(=O)N([C@@H](C)CO)C[C@H](C)[C@@H](CN(C)C(=O)NC1CCCCC1)O2	0	0	0	0	0	0
Cc1cccc(NS(=O)(=O)c2ccc3[nH]c(=O)cc(C(=O)O)c3c2)c1	-15	0	0	0	0	-
C[C@@H]1CN([C@H](C)CO)C(=O)c2cc(NC(=O)NC3CCCCC3)ccc2O[C@H]1CN(C)C(=O)Nc1ccc2c(c1)OCO2	0	0	0	0	0	0
C#CCOCCOCCOCCNc1nc(N2CCN(C(=O)[C@H](CO)n3cc([C@@H](N)C(C)C)nn3)CC2)nc(N2CCN(C(=O)[C@H](CCC(=O)O)n3cc([C@@H](N)CCCCN)nn3)CC2)n1	0	0	0	0	0	0
CN(C)c1ccc(/C=C/c2ccc3ccccc3[n+]2C)cc1	-	-	0	-	-	80.6
CC(=O)/C(C#N)=C1\NC(=O)C(Cc2ccccc2C)S1 (stereo unspecified)	-30	-	0	0	0	0
Cc1noc(C)c1NC(=O)N(C)C[C@H]1Oc2ccc(NC(=O)Cc3ccccc3)cc2C(=O)N([C@@H](C)CO)C[C@@H]1C	0	0	0	0	0	0
C[C@@H]1CN([C@H](C)CO)S(=O)(=O)c2ccc(-c3ccccc3)cc2O[C@H]1CN(C)S(C)(=O)=O	0	57.6	0	0	0	0
Cc1ccc(NC(=S)NNC(=O)C2CC2c2ccc(C)cc2)cc1 (stereo unspecified)	-	0	-	-	-	0
C[C@@H]1CN([C@H](C)CO)C(=O)Cc2cc(NC(=O)CCCN(C)C)ccc2O[C@H]1CN(C)Cc1ccc(-c2ccccc2)cc1	0	-	72.4	0	73.4	0
COc1ccccc1-c1cnc2c(c1)C(=O)N([C@H](C)CO)C[C@H](C)[C@H](CN(C)C(=O)c1ccncc1)O2	0	0	0	-	0	-
Cc1cc(=O)[nH]c2ccc(S(=O)(=O)Nc3ccccc3)cc12	0	-	0	0	0	0
COc1ccccc1NC(=S)N(Cc1cccnc1)Cc1ccco1	0	-	0	0	0	0
CN(C)CC#Cc1ccc([C@H]2[C@H]3CN(C(=O)c4cccnc4)CC(=O)N3[C@H]2CO)cc1	0	0	0	35	0	-
Cc1ccc(-c2ccc(C3[C@@H]4CN(S(=O)(=O)c5ccccc5)C[C@H]3N4)cc2)cc1 (stereo partly specified)	0	0	0	0	98!	-
COc1cc2ccc(C(C)=NNC(N)=S)cc2cc1OC	0	0	67	0	0	0
Cc1ccccc1C(=O)Nc1nnc(-c2ccncc2)o1	-33	0	0	0	0	-
COc1ccc(NC(=O)Nc2ccc3c(c2)C(=O)N([C@@H](C)CO)C[C@@H](C)[C@@H](CN(C)C(=O)CCC(F)(F)F)OCCCC[C@H](C)O3)cc1	0	0	0	-	-	0
CN(C1CCCCC1)S(=O)(=O)c1cn(C)c(=O)n(C)c1=O	0	29	0	0	0	0
CCn1ncc(Br)c1C(=O)Nc1cccc(F)c1	0	0	0	0	0	-
Cc1ccc([C@H]2C(C(=O)O)=CC[C@@H](c3ccc(C)cc3)N2S(=O)(=O)c2ccccc2C)cc1	-39	0	0	0	0	0
COc1ccc2c3c(n(C)c2c1)[C@@H](CO)N(C(C)=O)CC31CN(Cc2ccccc2OC)C1	0	0	0	0	0	-

Screens from PubChem BioAssay.
